According to ChEMBL document CHEMBL1129605, “Synthesis, structure-activity relationships, and molecular modeling studies of N-(indol-3-ylglyoxylyl)benzylamine derivatives acting at the benzodiazepine receptor” (J Med Chem, 1996):

Tests used:
[1] = molecular target: T1, GABA-A receptor; anion channel (Bos taurus) (UniProt P10063+P08220+P20237+P08219+P10064+P22300); assay: In vitro inhibition of [3H]- flunitrazepam binding to GABA-A central benzodiazepine receptor of bovine cortical membranes at 10 uM
Outline: (§1)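 Filtration binding of [3H]flunitrazepam to bovine cerebral cortex membranes, freeze–thawed and washed in 50 mM Tris-citrate pH 7.4. […] IC50 taken from log-probit plots and converted to Ki, mean ± SEM of three determinations.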

[2] = molecular target: T1, GABA-A receptor; anion channel (Bos taurus); assay: Gamma AminoButyric Acid(GABA) ratio is the Ki without GABA / Ki with GABA; format: protein-complex assay
Outline: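 Ki for [3H]flunitrazepam displacement from bovine cortical membranes determined both without and with GABA. The ratio is Ki without GABA divided by Ki with GABA.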

[3] = molecular target: GABA-A receptor; anion channel; assay: In vitro inhibition of [3H]- flunitrazepam binding to GABA-A benzodiazepine receptor of bovine cortical membranes; parameters: species or system Bos taurus; outline: as §1
[4] = molecular target: T1, GABA-A receptor; anion channel (Bos taurus); assay: Inhibition of [3H]- flunitrazepam binding to GABA-A central benzodiazepine receptor of bovine cortical membranes at 10 uM; outline: as §1
[5] = molecular target: T1, GABA-A receptor; anion channel (Bos taurus); assay: Specific [35S]- TBPS binding at high affinity site loated near chloride channel of GABA-A receptor chloride complex; format: protein-complex assay; parameters: concentration or dose not given beside the values
Outline: (§2)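 Bovine cerebral cortex membranes, freeze–thawed and washed in 50 mM Tris-citrate pH 7.4, incubated with 5 nM [35S]TBPS for 90 min at 25 °C in the same buffer plus 200 mM KBr and 0.1 mM EDTA. Compounds tested at 0.5 μM in ethanol (≤0.2%) with 1 μM GABA present. Nonspecific binding taken with 600 μM picrotoxinin. Bound ligand collected by filtration and counted by scintillation.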

[6] = Partition coefficient of compound; format: physicochemical; settings: octanol/water
Outline: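 Shake-flask partition at room temperature between octanol and phosphate buffer pH 7.4. Solute measured spectrophotometrically in both phases, with phase volumes adjusted so each phase held enough compound. Run at four different solute concentrations.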

[7] = molecular target: T1, GABA-A receptor; anion channel (Bos taurus); assay: In vitro displacement of [35S]-TBPS binding from GABA-A receptor relative to clonazepam; format: protein-complex assay; outline: as §2

SMILES | inhibition [1] | GABA ratio [2] | Ki [3] | inhibition [4] | also measured
O=C(NCc1ccc(O)cc1)C(=O)c1c[nH]c2ccccc12 | 96% | 1.35 | 0.43 µM | – | –
O=C(NCc1ccc(Cl)cc1)C(=O)c1c[nH]c2ccc(Cl)cc12 | 38% | – | – | – | –
O=C(NCc1cccc(O)c1)C(=O)c1c[nH]c2ccc(Cl)cc12 | – | 1.45 | 0.57 µM | 95% | –
O=C(Nc1ccc(O)cc1)C(=O)c1c[nH]c2ccc(Cl)cc12 | – | – | – | 23% | –
COc1ccc(CNC(=O)C(=O)c2c[nH]c3ccc(Cl)cc23)cc1 | – | 1 | 0.107 µM | 81% | –
O=C(NCc1cccc(O)c1)C(=O)c1c[nH]c2ccc([N+](=O)[O-])cc12 | – | 1.32 | 0.065 µM | 95% | Activity [5]: 50%
O=C(NCCCc1ccccc1)C(=O)c1c[nH]c2ccccc12 | 78% | 1 | 1.26 µM | – | –
O=C(NCc1ccccc1)C(=O)c1c[nH]c2ccc(Cl)cc12 | – | 0.95 | 0.49 µM | 34% | –
Cn1cc(C(=O)C(=O)NCc2ccc(Cl)cc2)c2ccccc21 | 86% | 1 | 1 µM | – | –
O=C(NCc1ccc(F)cc1)C(=O)c1c[nH]c2ccccc12 | 99% | 1.16 | 0.052 µM | – | logP [6]: 2.88; Activity [5]: 21%
O=C(Nc1ccc(O)cc1)C(=O)c1c[nH]c2ccccc12 | – | – | – | 65% | –
O=C(NCc1ccc(O)c(O)c1)C(=O)c1c[nH]c2ccc(Cl)cc12 | 96% | 1.33 | 0.18 µM | – | –
O=C(Nc1ccccc1)C(=O)c1c[nH]c2ccccc12 | – | – | – | 10% | –
COc1ccc(CNC(=O)C(=O)c2c[nH]c3ccccc23)cc1 | – | 1 | 0.163 µM | 97% | –
COc1ccc(CNC(=O)C(=O)c2c[nH]c3ccccc23)cc1OC | 99% | 0.8 | 0.094 µM | – | –
COc1cccc(CNC(=O)C(=O)c2c[nH]c3ccc(Cl)cc23)c1 | 89% | 0.79 | 0.162 µM | – | –
COc1cc(CNC(=O)C(=O)c2c[nH]c3ccc([N+](=O)[O-])cc23)ccc1O | 100% | 1.07 | 0.013 µM | – | Activity [5]: 27%
O=C(NCc1cccc(Cl)c1)C(=O)c1c[nH]c2ccc(Cl)cc12 | 14% | – | – | – | –
O=C(NCc1ccccc1Cl)C(=O)c1c[nH]c2ccc([N+](=O)[O-])cc12 | 48% | – | – | – | –

SMILES | inhibition [1] | GABA ratio [2] | Ki [3] | inhibition [4] | also measured
COc1cccc(CNC(=O)C(=O)c2c[nH]c3ccccc23)c1 | 97% | 0.74 | 0.29 µM | – | –
O=C(NCc1cccc(Cl)c1)C(=O)c1c[nH]c2ccc([N+](=O)[O-])cc12 | 0% | – | – | – | –
COc1ccc(CNC(=O)C(=O)c2c[nH]c3ccc(Cl)cc23)cc1OC | 94% | 0.82 | 0.03 µM | – | –
O=C(NCc1ccc(Cl)cc1)C(=O)c1c[nH]c2ccccc12 | 99% | 1.03 | 0.067 µM | – | Activity [5]: 27%
O=C(Nc1ccccc1)C(=O)c1c[nH]c2ccc([N+](=O)[O-])cc12 | – | – | – | 0% | –
COc1cccc(CNC(=O)C(=O)c2c[nH]c3ccc([N+](=O)[O-])cc23)c1 | 84% | 0.91 | 0.038 µM | – | Activity [5]: 10%
COc1cc(CNC(=O)C(=O)c2c[nH]c3ccccc23)ccc1O | 96% | 1 | 0.14 µM | – | –
COc1cc(CNC(=O)C(=O)c2c[nH]c3ccc(Cl)cc23)ccc1O | 99% | 1.03 | 0.027 µM | – | –
O=C(NCCCc1ccccc1)C(=O)c1c[nH]c2ccc(Cl)cc12 | – | – | – | 32% | –
O=C(NCc1cccc(Cl)c1)C(=O)c1c[nH]c2ccccc12 | 96% | 0.95 | 0.16 µM | – | –
O=C(NCc1ccccc1Cl)C(=O)c1c[nH]c2ccccc12 | 77% | 0.93 | 2.6 µM | – | –
O=C(NCc1ccc(O)cc1)C(=O)c1c[nH]c2ccc([N+](=O)[O-])cc12 | – | 1.05 | 0.012 µM | 100% | logP [6]: 2.67; Activity [7]: 10%
O=C(NCc1ccc(F)cc1)C(=O)c1c[nH]c2ccc(Cl)cc12 | 21% | – | – | – | –
O=C(NCc1ccccc1F)C(=O)c1c[nH]c2ccc(Cl)cc12 | 39% | – | – | – | –
O=C(NCc1ccccc1)C(=O)c1c[nH]c2ccccc12 | – | 0.87 | 0.12 µM | 98% | Activity [5]: 29%
Cn1cc(C(=O)C(=O)NCc2cccc(O)c2)c2ccccc21 | – | – | – | 17% | –
O=C(Nc1ccc(O)cc1)C(=O)c1c[nH]c2ccc([N+](=O)[O-])cc12 | – | 1 | 1.8 µM | 76% | –
COc1ccc(CNC(=O)C(=O)c2c[nH]c3ccc([N+](=O)[O-])cc23)cc1 | – | 1.06 | 0.053 µM | 71% | logP [6]: 2.17; Activity [5]: 2%
O=C1CN=C(c2ccccc2Cl)c2cc([N+](=O)[O-])ccc2N1 | – | – | – | – | Activity [5]: 100%

SMILES | inhibition [1] | GABA ratio [2] | Ki [3] | inhibition [4] | also measured
O=C(NCc1ccc(Cl)cc1)C(=O)c1c[nH]c2ccc([N+](=O)[O-])cc12 | 2% | – | – | – | –
COc1ccc(CNC(=O)C(=O)c2cn(C)c3ccccc23)cc1OC | 70% | 0.88 | 2.7 µM | – | –
O=C(Nc1ccccc1)C(=O)c1c[nH]c2ccc(Cl)cc12 | – | – | – | 0% | –
O=C(NCc1ccccc1Cl)C(=O)c1c[nH]c2ccc(Cl)cc12 | 40% | – | – | – | –
O=C(NCc1ccccc1)C(=O)c1c[nH]c2ccc([N+](=O)[O-])cc12 | – | 1 | 0.117 µM | 55% | –
O=C(NCc1ccccc1F)C(=O)c1c[nH]c2ccccc12 | 94% | 0.86 | 0.66 µM | – | –
O=C(NCc1ccc(O)c(O)c1)C(=O)c1c[nH]c2ccc([N+](=O)[O-])cc12 | 98% | 1.35 | 0.048 µM | – | Activity [5]: 52%
O=C(NCc1ccc(O)c(O)c1)C(=O)c1c[nH]c2ccccc12 | 95% | 1.56 | 0.349 µM | – | –
O=C(NCc1cccc(O)c1)C(=O)c1c[nH]c2ccccc12 | – | 1.25 | 0.82 µM | 91% | –
COc1ccc(NC(=O)C(=O)c2c[nH]c3ccccc23)cc1 | – | – | – | 0% | –
COc1ccc(NC(=O)C(=O)c2c[nH]c3ccc(Cl)cc23)cc1 | – | – | – | 10% | –
O=C(NCCCc1ccccc1)C(=O)c1c[nH]c2ccc([N+](=O)[O-])cc12 | – | – | – | 52% | –
O=C(NCc1ccccc1F)C(=O)c1c[nH]c2ccc([N+](=O)[O-])cc12 | 42% | – | – | – | –
COc1ccc(CNC(=O)C(=O)c2c[nH]c3ccc([N+](=O)[O-])cc23)cc1OC | 97% | 1 | 0.011 µM | – | Activity [5]: 31%
O=C(NCc1ccc(O)cc1)C(=O)c1c[nH]c2ccc(Cl)cc12 | 98% | 1.1 | 0.15 µM | – | –
CCOC(=O)c1ncn2c1CN(C)C(=O)c1cc(F)ccc1-2 | – | – | – | – | Activity [5]: 15%
O=C(NCc1ccc(F)cc1)C(=O)c1c[nH]c2ccc([N+](=O)[O-])cc12 | 24% | – | – | – | –
COc1ccc(NC(=O)C(=O)c2c[nH]c3ccc([N+](=O)[O-])cc23)cc1 | – | – | – | 12% | –
